A3A deaminase: inhibitors of human APOBEC3A DNA deaminase; P31941; inhibition, % at 20 µM; recombinant A3A, FAM/TAMRA ssDNA deamination fluorescence; hit rate 0.41% among 330,000;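 active means at least 40% inhibition at 20 µM here, with at most 30% in a related deaminase screen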;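 further: plate controls were A3A with DMSO for no effect and wells lacking A3A enzyme for full effect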
Target sequence (P31941 whole entry, looked up): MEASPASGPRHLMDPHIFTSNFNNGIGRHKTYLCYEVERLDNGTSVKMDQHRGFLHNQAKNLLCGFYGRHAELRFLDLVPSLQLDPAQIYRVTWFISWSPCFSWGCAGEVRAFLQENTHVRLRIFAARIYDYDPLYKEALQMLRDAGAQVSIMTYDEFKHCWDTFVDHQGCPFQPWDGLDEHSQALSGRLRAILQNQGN
HKDC1 inhibitor: blocks human hexokinase HKDC1 activity | hit rate 0.16% among 340,000 | recombinant HKDC1, G6PDH/diaphorase resazurin coupled fluorescence | inhibition, % at 20 µM | AID 493160;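 active means inhibition above about 35% when tested at 20 µM, limit read from the data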;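 further: plate controls were DMSO wells with enzyme for no effect and DMSO wells lacking enzyme for full effect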
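Assay system: in-house recombinant HK5 (HKDC1) enzyme. Input: HKDC1 at 5 µg/mL. Medium: Tris pH 8.0 buffer with MgCl2, Tween-20, BSA, BME. Dosing: single 20 µM dose. Schedule: 90 min reaction incubation at room temperature, dark. Signal: resazurin-to-resorufin fluorescence via G6PDH and diaphorase coupling, 525/613 nm. Controls: DMSO-enzyme wells negative, buffer-substituted wells positive.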
PfM18AAP inh: PfM18AAP enzyme inhibition | recombinant PfM18AAP, H-Glu-NHMec fluorogenic cleavage | inhibition, % at 7.35 µM | hit rate 1.2% among 290,000 | AID 1822;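 active means inhibition above the campaign mean inhibition over all tested compounds plus 3 SD, cut at about 28% in these data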;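 further: 0% = plate median of test compound wells and 100% = 2 mM ZnCl2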
PfGluPho inh: PfG6PD (Plasmodium falciparum) enzyme inhibition | PfGluPho enzyme, NADPH resazurin-diaphorase fluorescence | inhibition, % at 20 µM | hit rate 0.78% among 350,000 | AID 504690;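 active means inhibition reaching at least a set limit at 20 µM in the primary screen, cut at about 59% in these data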;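 further: 0% = DMSO wells with substrate and 100% = DMSO wells lacking glucose-6-phosphate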
A3G deaminase: inhibitors of human APOBEC3G DNA deaminase | Q9HC16 | recombinant A3G, ssDNA deamination FAM/TAMRA fluorescence | inhibition, % at 20 µM | hit rate 0.28% among 330,000;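 active means inhibition of at least 40% at 20 µM, with no more than 30% in the related APOBEC3A deaminase screen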;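 further: plate controls were DMSO wells with A3G for no effect and wells lacking A3G enzyme for full effect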
Target sequence (Q9HC16 whole entry, looked up): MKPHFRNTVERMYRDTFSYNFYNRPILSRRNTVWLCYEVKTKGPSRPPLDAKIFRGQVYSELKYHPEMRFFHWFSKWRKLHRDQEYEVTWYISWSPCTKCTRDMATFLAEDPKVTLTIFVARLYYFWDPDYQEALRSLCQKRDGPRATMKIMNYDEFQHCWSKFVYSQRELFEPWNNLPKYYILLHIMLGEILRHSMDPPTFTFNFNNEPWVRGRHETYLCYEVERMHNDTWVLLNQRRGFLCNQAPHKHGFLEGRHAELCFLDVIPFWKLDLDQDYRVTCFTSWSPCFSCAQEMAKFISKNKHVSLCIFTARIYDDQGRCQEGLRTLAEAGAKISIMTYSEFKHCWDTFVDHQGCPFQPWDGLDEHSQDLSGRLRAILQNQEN
UBC9 SUMO inh: blocks human SUMOylation mediated by UBC9 | AID 2006 | inhibition, % at 35 µM | hit rate 0.36% among 290,000 | HTRF SUMOylation assay, SAE1/SAE2 + UBC9, in vitro | P63279; in the data active means inhibition above about 50%, passing the limit was not always enough
Target sequence (P63279 whole entry, looked up): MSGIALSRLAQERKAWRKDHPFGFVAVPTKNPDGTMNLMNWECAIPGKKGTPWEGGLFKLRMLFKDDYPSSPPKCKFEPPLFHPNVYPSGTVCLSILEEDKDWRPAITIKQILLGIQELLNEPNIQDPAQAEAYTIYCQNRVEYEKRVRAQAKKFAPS
PfG6PD confirm: PfG6PD inhibition, single-dose confirmed. shares compounds with PfGluPho inh. recombinant PfGluPho, NADPH-diaphorase-resazurin fluorescence. inhibition, % at 20 µM. hit rate 34% among 2,400. AID 504753;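 active means inhibition of at least 50% at 20 µM in any single replicate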;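 further: 0% = DMSO with substrate and 100% = DMSO lacking glucose-6-phosphate substrate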
Diaphorase 10uM: inhibits diaphorase or oxidizes, flagging false PfG6PD hits. inhibition, % at 20 µM. diaphorase-coupled resazurin reduction, fluorescence, NADPH 10 uM. AID 504862. shares compounds with PfGluPho inh. hit rate 39% among 820;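 active means average inhibition reaching 50% or more with the compound at 20 µM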;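 further: resorufin red fluorescence formed as diaphorase reduces resazurin using NADPH; 0% = DMSO with enzyme and 100% = DMSO without enzyme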
Diaph ctr 30uM: diaphorase inhibition or oxidation at 30 uM NADPH; inhibition, % at 20 µM; hit rate 29% among 820; shares compounds with PfGluPho inh; Diaphorase/resazurin coupled assay, resorufin fluorescence; AID 504863;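 active means inhibition averaging 50% or more, tested at 20 µM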;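 further: 0% = DMSO with enzyme and 100% = DMSO wells lacking diaphorase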
* = called active by the depositor; nt = no result shown. Compounds with a hit are over-represented: about 2.4% of the library has one in this group of screens.

SMILES	A3A deaminase	HKDC1 inhibitor	PfM18AAP inh	PfGluPho inh	A3G deaminase	UBC9 SUMO inh	PfG6PD confirm	others
C/C(=N/OC(=O)c1cccc(Cl)c1)c1nccs1	-1.1	2.1	-3.2	-9.5	3.9	-7.1	nt
COc1ccccc1[C@@H]1C(c2ccccc2)=NN(c2ccccc2)[C@H]1C(=O)N1CCOC1=O	4.9	6.5	nt	10.8	2.2	nt	nt
COc1cccc(NC(=O)CSc2ccc3nnc(CCNC(=O)c4ccccc4)n3n2)c1	4.2	-4.9	-0.7	4.2	0.6	0.3	nt
CCOc1cc(C=O)ccc1OCC(N)=O	-2.6	-7.0	0.5	-8.1	-3.6	17.2	nt
CCc1ccc(CNc2ccc(O)cc2)cc1	0.0	23.7	25.8	84.9*	2.1	33.9	42.6
COc1ccc(C2C(Oc3ccccc3)C(=O)N2c2ccc(C)c(C)c2)cc1OC (stereo unspecified)	-0.3	-0.5	-16.1	81.3*	0.7	nt	22.7
Cc1ccc(S(=O)(=O)Nc2nc(C)c(C(=O)N/N=C/c3ccccc3)s2)cc1	-2.7	-6.0	-11.8	75.9*	-2.5	8.4	66.7*	Diaphorase 10uM=61.7*;Diaph ctr 30uM=48.0
Oc1ccc(/C=N/N2CCOCC2)c(O)c1O	-0.9	1.2	34.4*	86.9*	-4.5	26.6	48.0
O=[N+]([O-])c1ccc(Sc2cccc3cccnc23)c([N+](=O)[O-])c1	-1.0	-30.1	7.9	147.7*	-5.6	-34.1	99.0*	Diaphorase 10uM=70.7*;Diaph ctr 30uM=60.8*
CC1C=CC(C)C(C(=O)O)C1C(=O)O (stereo unspecified)	25.2	-5.3	-1.9	-6.2	26.0	14.3	nt
CC1CN(Cc2cc(=O)oc3cc(O)c(Cl)cc23)CC(C)O1 (stereo unspecified)	-4.1	-4.5	-14.8	12.1	-1.4	32.4	nt
CN1CCN(C(=S)c2ccc([N+](=O)[O-])cc2)CC1	-6.8	-15.4	13.5	61.4*	1.0	16.2	54.7*	Diaphorase 10uM=-17.7;Diaph ctr 30uM=-25.3
CCC(CC)NCCOC(=O)c1ccc([N+](=O)[O-])cc1	3.0	-7.3	-5.4	-13.8	1.3	15.1	nt
Cc1cc(C)c(C)c(S(=O)(=O)Nc2ccccc2C(=O)O)c1C	-4.6	3.8	-8.0	4.0	-6.3	12.5	nt
CN1/C(=C\C(=O)c2cccc([N+](=O)[O-])c2)Sc2ccccc21	-4.4	0.7	12.0	16.3	-5.2	21.2	nt
CNC(=S)N/N=C/c1c(C(=O)OC)cnn1-c1ccc(F)cc1F	-5.5	-3.5	1.2	67.8*	-10.2	4.5	23.1
O=C(NCCc1c[nH]c2ccccc12)Nc1ccccc1	-4.7	1.8	-0.7	5.0	-12.3	-5.4	nt
Cc1cccc(C(=O)Nc2sc3c(c2C(=O)O)CCCC3)c1	-4.4	6.2	-8.1	80.0*	-4.2	4.8	53.4*	Diaphorase 10uM=46.9;Diaph ctr 30uM=29.0
CCOC(=O)Nc1ccc(NCc2ccc(F)cc2)nc1N	-8.1	31.6	nt	97.8*	-15.5	nt	79.5*	Diaphorase 10uM=11.3;Diaph ctr 30uM=11.5
C(=N\Nc1nc2ccccc2[nH]1)/c1ccccn1	nt	-8.7	5.3	64.5*	nt	8.6	54.3*	Diaphorase 10uM=-27.2;Diaph ctr 30uM=2.5
C/C(N)=C(/C#N)C(=O)CSc1ccc2c(c1)OCCO2	-2.9	-4.5	-2.4	-0.5	-6.2	15.9	nt
Cc1cccn2c(=O)c3cc(C(=O)NC4CCCC4)c(=N)n(C4CCCC4)c3nc12	1.0	-21.9	-0.1	81.8*	-1.4	11.7	22.9
CC(=O)Nc1ccc(NC(=O)CSc2nnc(NC(=O)c3ccccc3F)s2)cc1	nt	nt	nt	-8.7	nt	nt	nt
COc1ccc(-c2cc3ccccc3cn2)cc1	-1.0	-0.1	nt	59.5*	-0.8	nt	9.1
N#Cc1c(=O)c2nc(NCCCO)ncc2n2c(=O)c3ccccc3[nH]c12	1.4	9.7	0.4	-1.6	-5.5	28.0	nt
SMILES	A3A deaminase	HKDC1 inhibitor	PfM18AAP inh	PfGluPho inh	A3G deaminase	UBC9 SUMO inh	PfG6PD confirm	others
O=C(Nc1cc(Cl)ccc1Cl)c1noc2c1CCCC2	-0.8	-6.2	nt	8.2	0.0	-3.5	nt
O=C(O)COc1ccccc1/C=N/NC(=O)c1cc(-c2ccc(F)cc2)nc2ccccc12	6.9	0.9	7.4	-15.9	7.9	10.2	nt
CC1(C)Cc2nc3sc(C(=O)NCCCO)c(N)c3cc2CS1	2.8	-8.1	15.6	18.0	1.2	0.3	nt
C#CCOCCOCCOCCNc1nc(N2CCN(C(=O)[C@H](CCC(=O)O)n3cc(C(N)[C@H](C)CC)nn3)CC2)nc(N2CCN(C(=O)[C@H](Cc3cc4ccccc4[nH]3)n3cc(C(N)[C@H](C)CC)nn3)CC2)n1 (stereo partly specified)	-2.7	nt	3.2	nt	-10.3	11.5	nt
O=C(Cn1nc(C(=O)O)c2ccccc2c1=O)Nc1ccc2c(c1)OCO2	0.4	-0.6	1.6	10.5	-6.5	11.5	nt
Cc1ccc(SCCNC(=O)c2ccc(C)c([N+](=O)[O-])c2)cc1	-1.9	2.9	-5.7	12.0	-5.2	11.5	nt
O=[N+]([O-])c1ccc(Sc2cccc3cccnc23)cc1	-3.3	13.9	-4.5	113.7*	-8.2	17.4	83.1*	Diaphorase 10uM=77.1*;Diaph ctr 30uM=72.5*
CC(=O)N1CCN(C(=O)/C(C#N)=C/c2ccc3c(c2)OCO3)CC1	-4.5	-3.2	4.8	-12.8	3.1	-3.6	nt
Cc1cc(OCCn2nc(C(=O)O)c3ccccc3c2=O)ccc1C(C)C	0.1	5.6	1.3	79.5*	-5.9	-18.3	32.4
O=C(Cn1cnc2c(nnn2Cc2ccccc2F)c1=O)N1CCN(c2ccccc2)CC1	0.1	-5.8	0.6	-3.9	-4.3	-1.4	nt
CC1CCc2[nH]c3ccc(C(=O)N(C)CC(=O)Nc4ccccc4C(F)(F)F)cc3c2C1 (stereo unspecified)	-6.9	4.7	nt	109.8*	-3.5	nt	63.2*	Diaphorase 10uM=52.7*;Diaph ctr 30uM=34.4
CN(C)c1ccc(C=Nc2ccc(N(C)C)cc2)cc1	-3.3	6.8	21.9	65.5*	-0.5	-68.5	46.5
CCCCCC/C=N/Nc1nnc(Cc2ccc(OC)c(OC)c2)c(=O)[nH]1	-0.3	4.7	8.7	-16.4	-7.4	16.7	nt
COc1ccc(NCC(=O)N/N=C/C2CCCCC2)cc1	1.4	15.9	3.9	69.3*	-6.0	7.4	13.2
Cc1cc(=O)[nH]c(N/N=C/c2ccccn2)n1	-0.2	10.4	-9.8	-29.9	-0.1	-8.9	nt
CC(C)CCN1C(=O)CCC1(C)C(=O)NC1CCCCCC1 (stereo unspecified)	-5.1	-5.8	-1.6	8.3	-7.7	21.3	nt
CC1CCc2[nH]c3ccc(C(=O)N(C)CC(=O)Nc4ccccc4Cl)cc3c2C1 (stereo unspecified)	-4.6	-3.3	nt	59.8*	-5.4	nt	23.6
O=C(Nc1ccccc1C(=O)N/N=C/c1ccco1)c1ccccc1Cl	-0.2	0.2	-1.4	69.6*	-0.8	-2.8	51.5*	Diaphorase 10uM=51.6*;Diaph ctr 30uM=38.9
O=C(Nc1nnc(S(=O)(=O)N2CCCCCC2)s1)c1ccc(Br)cc1	-4.3	-1.0	1.8	72.5*	-8.6	11.2	9.3
COc1cc(NC(=O)c2cccs2)ccc1NC(=O)c1cc2ccccc2o1	0.6	-0.8	-12.4	-1.1	-5.3	25.4	nt
C#CCOCCOCCOCCNc1nc(N2CCN(C(=O)[C@H](CCCCN)n3cc([C@@H](N)C(C)CC)nn3)CC2)nc(N2CCN(C(=O)[C@H](Cc3cc4ccccc4[nH]3)n3cc([C@@H](N)C(C)CC)nn3)CC2)n1 (stereo partly specified)	-4.0	6.9	nt	61.2*	-8.4	nt	37.5

Assay outcomes as filed in PubChem.
